Laboratory results as given in ChEMBL document CHEMBL4261590, “Design, synthesis, and evaluation of chalcone analogues incorporate α,β-Unsaturated ketone functionality as anti-lung cancer agents via evoking ROS to induce pyroptosis” (Eur J Med Chem, 2018).
pIC50: −log10 of the molar value. Calls of active or inactive are those of the source. The calls are words filed in the database; no cut-off is given here.

Experiments:
NCI-H460 [1] = test: Antiproliferative activity against human NCI-H460 cells at 5 uM after 72 hrs by MTT assay; assay type: functional, cell-based
Outline: (§1)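 Single-concentration screen at 5 μM. Cells seeded at 3000 per well, cultured overnight, treated 72 h. MTT (5 mg/mL stock) added for 4 h, formazan dissolved in DMSO, absorbance at 490 nm. Growth inhibition rate = [1 − A treated/A control]×100%.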

A549 [2] = test: Antiproliferative activity against human A549 cells at 5 uM after 72 hrs by MTT assay; assay type: functional, cell-based; outline: as §1
NCI-H1975 [3] = test: Antiproliferative activity against human NCI-H1975 cells at 5 uM after 72 hrs by MTT assay; assay type: functional, cell-based; outline: as §1
[4] = (§2) Acute toxicity in BALB/c mouse assessed as mortality at 500 mg/kg, ip administered as single dose on day 1 measured during 14 days; assay type: organism-based; settings: BALB/c, in vivo
Outline: (§3)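 Male wild-type BALB/c mice (26-33 g), randomised into groups of n=6 (vehicle, reference agent, test). Single intraperitoneal injection at 500 mg/kg on the first day only. Housed on a 12 h light-dark cycle at 25 °C with free water and diet. Deaths recorded over 14 days, then all animals euthanised.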

NCI-H460 [5] = test: Antiproliferative activity against human NCI-H460 cells after 72 hrs by MTT assay; assay type: functional, cell-based; settings: NCI-H460, 72 h
Outline: (§4)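 Cells seeded at 3000 per well, cultured overnight, then exposed to compounds for 72 h at 37 °C, 5% CO2. MTT (5 mg/mL stock) added for 4 h, formazan dissolved in DMSO, absorbance read at 490 nm. Inhibition calculated as [1 − A treated/A control]×100%, and IC50 derived from the inhibition data. Mean ± SEM of three independent experiments.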

NCI-H1975 [6] = test: Antiproliferative activity against human NCI-H1975 cells after 72 hrs by MTT assay; assay type: functional, cell-based; settings: NCI-H1975, 72 h; outline: as §4
A549 [7] = test: Antiproliferative activity against human A549 cells after 72 hrs by MTT assay; assay type: functional, cell-based; settings: A549, 72 h; outline: as §4
NCI-H460 [8] = test: Induction of pyroptosis in human NCI-H460 cells assessed as cytoplasmic swelling at 20 uM after 19 to 24 hrs by bright field microscopic analysis; assay type: functional, cell-based
Outline: (§5)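 Cells plated at 300,000/well 24 h before stimulation, then exposed to compound at 20 μM for 19 and 24 h. Cisplatin (20 μg/mL, 24 h) run alongside, with DMSO-treated cells as control. Morphology recorded by static bright-field microscopy.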

NCI-H460 [9] = test: Inhibition of colony formation in human NCI-H460 cells after 12 hrs by crystal violet staining-based assay; assay type: functional, cell-based
Outline: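 Cells seeded at 1000 per well and grown overnight. Exposed to compounds at 1.25, 2.5 and 5 μM for 12 h, then switched to normal medium for about 8 days. Colonies stained with crystal violet and photographed.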

NCI-H460 [10] = test: Antiproliferative activity against human NCI-H460 cells at 5 uM after 12 to 72 hrs by MTT assay; assay type: functional, cell-based; settings: TDE = time-dependent effect
Outline: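 Time course at 5 μM, with exposures of 12, 24, 48 and 72 h. Cells seeded at 3000 per well after overnight attachment. Viability read by MTT (5 mg/mL stock, 4 h), formazan dissolved in DMSO, absorbance at 490 nm.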

NCI-H460 [11] = test: Induction of pyroptosis in human NCI-H460 cells at 20 uM assessed as loss of osmotic potential at 20 uM after 19 to 24 hrs by bright field microscopic analysis; assay type: functional, cell-based; outline: as §5
NCI-H460 [12] = test: Inhibition of colony formation in human NCI-H460 cells preincubated with 5 mM NAC for 1 hr followed by compound addition at 5 uM after 12 hrs by crystal violet staining-based assay; assay type: functional, cell-based
Outline: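 Cells pre-incubated with 5 mM NAC for 1 h, then exposed to compound at 5 μM for 12 h. Medium replaced with fresh medium and colonies grown about 8 days. Colonies stained with crystal violet and imaged.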

NCI-H460 [13] = test: Induction of pyroptosis in human NCI-H460 cells pretreated with 20 mM NAC for 4 hrs followed by compound addition assessed as at 20 uM after 24 hrs by bright field microscopic analysis; assay type: functional, cell-based
Outline: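 Cells plated at 300,000/well, pretreated with NAC (20 mM) for 4 h, then given compound at 20 μM for 24 h. Pyroptotic morphology recorded by bright-field microscopic imaging, with DMSO-treated cells as control.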

Mus musculus = test: as §2; assay type: organism-based; settings: in vivo, 336 h; outline: as §3
NCI-H460 [14] = test: Induction of pyroptosis in human NCI-H460 cells assessed as reduction in pro-caspase-3 protein expression at 5 uM by Western blot analysis; assay type: functional, cell-based; settings: TDE = time-dependent effect
NCI-H460 [15] = test: Induction of intracellular ROS accumulation in human NCI-H460 cells pre-treated with 5 mM NAC for 1 hr followed by compound addition at 10 uM for 3 hrs by DCFH-DA staining-based flow cytometric analysis; assay type: functional, cell-based
Outline: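 Cells plated at 300,000/well for 24 h, pretreated with 5 mM NAC for 1 h, then given compound at 10 μM for 3 h. Loaded with DCFH-DA (10 μM) for 30 min at 37 °C in the dark in serum-free medium. Read by flow cytometry.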

NCI-H460 [16] = test: Induction of pyroptosis in human NCI-H460 cells assessed as release of cellular content at 20 uM after 19 to 24 hrs by bright field microscopic analysis; assay type: functional, cell-based; outline: as §5
NCI-H460 [17] = test: Antiproliferative activity against human NCI-H460 cells assessed as reduction in cell viability preincubated with 5 mM NAC for 1 hr followed by compound addition at 5 uM after 48 hrs by MTT assay; assay type: functional, cell-based
Outline: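 Cells pre-incubated with 5 mM NAC for 1 h, then exposed to compound at 5 μM for 48 h. Viability read by MTT at 490 nm after formazan solubilisation in DMSO. Groups compared against compound-only and NAC-only treatments.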

NCI-H460 [18] = test: Induction of intracellular ROS accumulation in human NCI-H460 cells at 10 uM after 3 to 24 hrs by DCFH-DA staining-based flow cytometric analysis; assay type: functional, cell-based
Outline: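 Cells plated at 300,000/well for 24 h, then treated at 10 μM for 3, 6, 12 and 24 h. Switched to serum-free medium and loaded with DCFH-DA (10 μM) for 30 min at 37 °C in the dark. Cells collected and analysed by flow cytometry.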

Q: For `C=CC(=O)Nc1ccc(C(=O)/C=C/c2ccc(Cl)cc2)cc1`, which Activity (NCI-H460 [1]) is on record?
A: Active

Q: What about the Activity (A549 [2]) of the same compound?
A: inactive

Q: And the Activity (NCI-H1975 [3])?
A: Active

Q: Which mortality at 336 h [4] does the source give for `O=C1/C(=C/c2ccccc2F)CNC/C1=C\c1ccccc1F` here?
A: 33.3%

Q: For `C=CC(=O)Nc1ccc(C(=O)/C=C/c2ccccc2F)cc1`, which Activity (NCI-H460 [1]) is on record?
A: Active

Q: What about the Activity (NCI-H1975 [3]) of the same compound?
A: Active

Q: With `C=CC(=O)Nc1ccc(C(=O)/C=C/c2ccc(OC)cc2)cc1` as the compound, how does the Activity (NCI-H460 [1]) read?
A: Active

Q: And the Activity (A549 [2])?
A: inactive

Q: And the Activity (NCI-H1975 [3])?
A: Active

Q: With `COc1cc(O)c(CC=C(C)C)c(O)c1C(=O)/C=C/c1ccc(O)cc1` [XANTHOHUMOL] as the compound, how does the pIC50 (NCI-H460 [5]) read?
A: 5.12

Q: And the pIC50 (NCI-H1975 [6])?
A: 4.89

Q: What about the pIC50 (A549 [7]) of the same compound?
A: 4.92

Q: Which Activity (NCI-H460 [8]) does the source give for `C=CC(=O)Nc1ccc(C(=O)/C=C/c2ccccc2Cl)cc1` here?
A: Active

Q: What about the inhibition (NCI-H460 [9]) of the same compound?
A: Dose-dependent effect

Q: And the Activity (NCI-H460 [10])?
A: Tde

Q: What about the Activity (NCI-H460 [11]) of the same compound?
A: Active

Q: And the inhibition (NCI-H460 [12])?
A: inactive

Q: What about the Activity (NCI-H460 [13]) of the same compound?
A: inactive

Q: And the pIC50 (NCI-H460 [5])?
A: 5.64

Q: What about the Activity (NCI-H460 [1]) of the same compound?
A: Active

Q: And the Activity (Mus musculus)?
A: Non-Toxic

Q: And the Activity (A549 [2])?
A: Active

Q: What about the pIC50 (NCI-H1975 [6]) of the same compound?
A: 5.24

Q: And the pIC50 (A549 [7])?
A: 5.49

Q: And the Activity (NCI-H460 [14])?
A: Tde

Q: And the Activity (NCI-H460 [15])?
A: inactive

Q: And the Activity (NCI-H1975 [3])?
A: Active

Q: What about the Activity (NCI-H460 [16]) of the same compound?
A: Active

Q: What about the Activity (NCI-H460 [17]) of the same compound?
A: inactive

Q: And the Activity (NCI-H460 [18])?
A: Active

Q: Which Activity (NCI-H460 [1]) does the source give for `C=CC(=O)Nc1ccc(C(=O)/C=C/c2cccc(Cl)c2Cl)cc1` here?
A: Active

Q: And the Activity (NCI-H1975 [3])?
A: Active

Q: For `C=CC(=O)Nc1ccc(C(=O)/C=C/c2ccccc2C(F)(F)F)cc1`, which Activity (NCI-H460 [1]) is on record?
A: Active

Q: What about the Activity (A549 [2]) of the same compound?
A: Active

Q: And the Activity (NCI-H1975 [3])?
A: Active

Q: With `C=CC(=O)Nc1ccc(C(=O)/C=C/c2ccc(OC)c(OC)c2)cc1` as the compound, how does the Activity (NCI-H460 [1]) read?
A: Active

Q: And the Activity (A549 [2])?
A: inactive

Q: What about the Activity (NCI-H1975 [3]) of the same compound?
A: Active

Q: With `Nc1ccc(C(=O)/C=C/c2ccccc2Cl)cc1` as the compound, how does the Activity (NCI-H460 [1]) read?
A: Active

Q: What about the Activity (A549 [2]) of the same compound?
A: Active

Q: And the Activity (NCI-H1975 [3])?
A: Active

Q: For `C=CC(=O)Nc1ccc(C(=O)/C=C/c2c(F)cccc2F)cc1`, which Activity (NCI-H460 [1]) is on record?
A: Active

Q: What about the Activity (NCI-H1975 [3]) of the same compound?
A: Active

Q: Which Activity (NCI-H460 [1]) does the source give for `C=CC(=O)Nc1ccc(C(=O)/C=C/c2cc(OC)ccc2OC)cc1` here?
A: Active

Q: And the Activity (NCI-H1975 [3])?
A: Active

Q: What does the source list for `C=CC(=O)Nc1ccc(C(=O)/C=C/c2ccccc2Br)cc1`?
A: inhibition (NCI-H460 [9]): Dose-dependent effect; Activity (NCI-H460 [10]): Tde; pIC50 (NCI-H460 [5]): 5.66; Activity (NCI-H460 [1]): Active; pIC50 (NCI-H1975 [6]): 5.28; pIC50 (A549 [7]): 5.36; Activity (NCI-H1975 [3]): Active

Q: Which results are given for `C=CC(=O)Nc1ccc(C(=O)/C=C/c2ccc(N(C)C)cc2)cc1`?
A: Activity (NCI-H460 [1]): Active; Activity (A549 [2]): inactive; Activity (NCI-H1975 [3]): Active

Q: With `C=CC(=O)Nc1ccc(C(=O)/C=C/c2cc(OC)ccc2F)cc1` as the compound, how does the Activity (NCI-H460 [1]) read?
A: Active

Q: And the Activity (NCI-H1975 [3])?
A: Active

Q: What does the source list for `C=CC(=O)Nc1ccc(C(=O)/C=C/c2cccc(OC)c2OC)cc1`?
A: Activity (NCI-H460 [1]): Active; Activity (NCI-H1975 [3]): Active

Q: Which Activity (NCI-H460 [1]) does the source give for `C=CC(=O)Nc1ccc(C(=O)/C=C/c2ccc(F)c(F)c2)cc1` here?
A: Active

Q: What about the Activity (A549 [2]) of the same compound?
A: inactive

Q: What about the Activity (NCI-H1975 [3]) of the same compound?
A: Active

Q: What does the source list for `C=CC(=O)Nc1ccc(C(=O)/C=C/c2cccc(F)c2)cc1`?
A: Activity (NCI-H460 [1]): Active; Activity (NCI-H1975 [3]): Active

Q: With `C=CC(=O)Nc1ccc(C(=O)/C=C/c2ccccc2)cc1` as the compound, how does the Activity (NCI-H460 [1]) read?
A: Active

Q: And the Activity (NCI-H1975 [3])?
A: Active

Q: For `C=CC(=O)Nc1ccc(C(=O)/C=C/c2ccc(Cl)c(Cl)c2)cc1`, which Activity (NCI-H460 [1]) is on record?
A: Active

Q: What about the Activity (A549 [2]) of the same compound?
A: inactive

Q: And the Activity (NCI-H1975 [3])?
A: Active

Q: For `C=CC(=O)Nc1ccc(C(=O)/C=C/c2cc(OC)c(OC)c(OC)c2)cc1`, which inhibition (NCI-H460 [9]) is on record?
A: Dose-dependent effect

Q: And the Activity (NCI-H460 [10])?
A: Tde

Q: What about the pIC50 (NCI-H460 [5]) of the same compound?
A: 5.70

Q: What about the Activity (NCI-H460 [1]) of the same compound?
A: Active

Q: What about the pIC50 (NCI-H1975 [6]) of the same compound?
A: 5.27

Q: And the pIC50 (A549 [7])?
A: 5.40

Q: And the Activity (NCI-H1975 [3])?
A: Active

Q: For `C=CC(=O)Nc1ccc(C(C)=O)cc1`, which Activity (NCI-H460 [1]) is on record?
A: Active

Q: What about the Activity (A549 [2]) of the same compound?
A: Active

Q: What about the Activity (NCI-H1975 [3]) of the same compound?
A: Active

Q: With `C=CC(=O)Nc1ccc(C(=O)/C=C/c2ccc(Cl)cc2Cl)cc1` as the compound, how does the Activity (NCI-H460 [1]) read?
A: Active

Q: What about the Activity (NCI-H1975 [3]) of the same compound?
A: Active
